According to paper PMC11047177 (ESMO Open, 2024):

Assay: Phase I study NCT03854227: DLTs and adverse events
Assay type: in vivo, human
Method in brief: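 Open-label, multicentre first-in-human trial in adults (ECOG 0–1) with advanced or metastatic tumours. Oral test compound, q.d. or b.i.d., on an empty stomach in continuous 28-day cycles. Part 1 started at 0.5 mg q.d., with escalation guided by a two-parameter Bayesian logistic regression model on cycle 1 DLTs. Part 2 ran at 6 mg q.d. AEs were graded by CTCAE 5.0 and summarised descriptively by dose level.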

[1] = Part 2 N = 26, 6 mg q.d., any grade
[2] = Part 2 N = 26, 6 mg q.d., grade ≥3
[3] = overall (part 1 + part 2), N=54

## Cc1ncnc2c1ccn2[C@@H]1C[C@H](Oc2cc(C(F)F)c(F)c3c2CNCC3)[C@@H](O)[C@H]1O [PF-06939999]
Part 1 N = 28, any grade
  TRAE Anemia: 12 (43) n (%)
  TRAE Any: 24 (86) n (%)
  TRAE Decreased appetite: 6 (21) n (%)
  TRAE Dysgeusia: 9 (32) n (%)
  TRAE Dyspepsia: 2 (7) n (%)
  TRAE Fatigue: 9 (32) n (%)
  TRAE Hypomagnesemia: 4 (14) n (%)
  TRAE Leukopenia: 3 (11) n (%)
  TRAE Nausea: 8 (29) n (%)
  TRAE Neutropenia: 3 (11) n (%)
  TRAE Thrombocytopenia (including platelet count decreased): 9 (32) n (%)
  TRAE Vomiting: 1 (4) n (%)
  TRAE Weight decreased: 0 n (%)
Part 1 N = 28, grade ≥3
  TRAE Anemia: 8 (29) n (%)
  TRAE Any: 12 (43) n (%)
  TRAE Decreased appetite: 0 n (%)
  TRAE Dysgeusia: 0 n (%)
  TRAE Dyspepsia: 0 n (%)
  TRAE Fatigue: 2 (7) n (%)
  TRAE Hypomagnesemia: 0 n (%)
  TRAE Leukopenia: 0 n (%)
  TRAE Nausea: 0 n (%)
  TRAE Neutropenia: 1 (4) n (%)
  TRAE Thrombocytopenia (including platelet count decreased): 6 (21) n (%)
  TRAE Vomiting: 0 n (%)
  TRAE Weight decreased: 0 n (%)
[1]
  TRAE Anemia: 11 (42) n (%)
  TRAE Any: 21 (81) n (%)
  TRAE Decreased appetite: 7 (27) n (%)
  TRAE Dysgeusia: 3 (12) n (%)
  TRAE Dyspepsia: 4 (15) n (%)
  TRAE Fatigue: 6 (23) n (%)
  TRAE Hypomagnesemia: 1 (4) n (%)
  TRAE Leukopenia: 2 (8) n (%)
  TRAE Nausea: 9 (35) n (%)
  TRAE Neutropenia: 1 (4) n (%)
  TRAE Thrombocytopenia (including platelet count decreased): 13 (50) n (%)
  TRAE Vomiting: 3 (12) n (%)
  TRAE Weight decreased: 3 (12) n (%)
[2]
  TRAE Anemia: 7 (27) n (%)
  TRAE Any: 11 (42) n (%)
  TRAE Decreased appetite: 0 n (%)
  TRAE Dysgeusia: 0 n (%)
  TRAE Dyspepsia: 0 n (%)
  TRAE Fatigue: 1 (4) n (%)
  TRAE Hypomagnesemia: 0 n (%)
  TRAE Leukopenia: 1 (4) n (%)
  TRAE Nausea: 0 n (%)
  TRAE Neutropenia: 1 (4) n (%)
  TRAE Thrombocytopenia (including platelet count decreased): 6 (23) n (%)
  TRAE Vomiting: 0 n (%)
  TRAE Weight decreased: 0 n (%)
Total N = 54, any grade
  TRAE Anemia: 23 (43) n (%)
  TRAE Any: 45 (83) n (%)
  TRAE Decreased appetite: 13 (24) n (%)
  TRAE Dysgeusia: 12 (22) n (%)
  TRAE Dyspepsia: 6 (11) n (%)
  TRAE Fatigue: 15 (28) n (%)
  TRAE Hypomagnesemia: 5 (9) n (%)
  TRAE Leukopenia: 5 (9) n (%)
  TRAE Nausea: 17 (32) n (%)
  TRAE Neutropenia: 4 (7) n (%)
  TRAE Thrombocytopenia (including platelet count decreased): 22 (41) n (%)
  TRAE Vomiting: 4 (7) n (%)
  TRAE Weight decreased: 3 (6) n (%)
Total N = 54, grade ≥3
  TRAE Anemia: 15 (28) n (%)
  TRAE Any: 23 (43) n (%)
  TRAE Decreased appetite: 0 n (%)
  TRAE Dysgeusia: 0 n (%)
  TRAE Dyspepsia: 0 n (%)
  TRAE Fatigue: 3 (6) n (%)
  TRAE Hypomagnesemia: 0 n (%)
  TRAE Leukopenia: 1 (2) n (%)
  TRAE Nausea: 0 n (%)
  TRAE Neutropenia: 2 (4) n (%)
  TRAE Thrombocytopenia (including platelet count decreased): 12 (22) n (%)
  TRAE Vomiting: 0 n (%)
  TRAE Weight decreased: 0 n (%)
All 54 patients, 6 patients
  Patients who discontinued treatment due to AEs: 11%
oral, selected from safety and PK/PD modeling
  Recommended part 2 dose (RP2D): 6 mg q.d.
[3]
  Grade ≥3 TRAE Anemia: 28%
  Grade ≥3 TRAE Fatigue: 6%
  Grade ≥3 TRAE Neutropenia: 4%
